Published values pooled from the literature.
Each line is one published result; the experiments were not run side by side.
Target: Receptor-interacting serine/threonine-protein kinase 2 (RIPK2, Homo sapiens, UniProt O43353)

Structure (SMILES)	test	setting	endpoint	value
CNC(=O)c1cc(Oc2ccc(NC(=O)Nc3ccc(Cl)c(C(F)(F)F)c3)cc2)ccn1	cell-free assay	0.5 µM	remaining signal	86.2%
Cc1ccc(NC(=O)c2ccc(C)c(C(F)(F)F)c2)cc1C#Cc1nn(C2CCC(O)CC2)c2ncnc(N)c12 (stereo not shown)	cell-free assay	10 µM	remaining signal	21%
C[C@H](c1ccc(F)cc1)N(Cc1cccc(C(=O)O)c1)C(=O)c1cnc2ccccc2c1	cell-free assay, competition with immobilised ligand	1 µM	remaining binding	82%
Cc1ccc(C(=O)Nc2ccc(CN3CCN(C)CC3)c(C(F)(F)F)c2)cc1C#Cc1cnc2cccnn12	enzyme activity, inhibitor	23.5 nM	remaining activity	43%
COc1cc(-c2cn(C3CCc4ccccc4N(CC(F)(F)F)C3=O)nn2)ccc1-n1ccc(C)n1 (stereo not shown)	cell-free assay, competition with immobilised ligand	1 µM	remaining binding	93%
Oc1ccc(-c2nc(-c3ccncc3)c(-c3ccc(F)cc3)[nH]2)cc1	cell-free assay	0.5 µM	remaining signal	46.8%
CCS(=O)(=O)c1cc2cc(C[C@](O)(CC(C)(C)c3ccc(F)cc3C(N)=O)C(F)(F)F)[nH]c2cn1	cell-free assay, competition with immobilised ligand	1 µM	remaining binding	67%
Cn1cnc(Br)c1C1=CN(c2ncnc3[nH]cnc23)CCS1	enzyme activity, inhibitor, radiometric	2 µM	inhibition	34%
FC(F)(F)Oc1cccc(-c2cnc3ccc(-c4ccncc4)nn23)c1	enzyme activity, inhibitor, radiometric	1 µM	activity vs control	32%
CCCOc1ccc([C@H]2[C@H](C(=O)O)[C@@H](c3ccc4c(c3)OCO4)CN2CC(=O)Nc2c(CC)cccc2CC)cc1	cell-free assay, competition with immobilised ligand	1 µM	remaining binding	100%
CCN(CC)CCNC(=O)c1c(C)[nH]c(/C=C2\C(=O)Nc3ccc(F)cc32)c1C	enzyme activity, inhibitor	10 µM	inhibition	24%
COc1cc(Nc2cnc(C#N)c(O[C@H](C)CN(C)C)n2)ncc1-c1cnn(C)c1	enzyme activity, inhibitor, radiometric	10 µM	remaining activity	71%
FC(F)c1nc2ccccc2n1-c1nc(N2CCOCC2)nc(N2CCOCC2)n1	enzyme activity, inhibitor	10 µM	remaining activity	89%
COc1cc(Cl)c(C(=O)N[C@@H](CN[C@H]2CC[C@@H](N)CC2)Cc2ccc(C#N)cc2)cc1-c1ccc(CN[C@H](C)c2ccc(C)cc2)o1	enzyme activity, inhibitor	1 µM	remaining activity	100%
CN1CC(Oc2cnc(C#N)cc2-c2ccn3nc(NC(=O)C4CC4)cc3c2)C1	enzyme activity, inhibitor	1 µM	inhibition	81%
O=C(Nc1cnn(-c2csc(C(=O)NC3COC3)c2)c1)Nc1ccccc1Cl	enzyme activity, inhibitor	5 µM	remaining activity	120%
CNCc1ccc(-c2cc(-c3nc(-c4ccc(S(=O)(=O)C(C)C)cc4)cnc3N)on2)cc1	enzyme activity, inhibitor	2 µM	inhibition	26%
C[C@@H]1CN(c2cc(-c3n[nH]c4ccc(OC5(C)CC5)cc34)ncn2)C[C@H](C)O1	cell-free assay, competition with immobilised ligand	0.1 µM	remaining binding	100%
C[C@@H]1CCN(C(=O)CC#N)C[C@@H]1N(C)c1ncnc2[nH]ccc12	cell-free assay, inhibitor	0.5 µM	remaining signal	113%
Cc1cnc(NC2CCOCC2)nc1-n1cnc(C(=O)NC(CN)c2cc(F)cc(Cl)c2)c1 (stereo not shown)	enzyme activity, inhibitor, radiometric	1 µM	remaining activity	90%
CNC(=O)c1cc2c(Oc3ccc(NC(=O)C4(C(=O)Nc5ccc(F)cc5)CC4)cc3)ccnc2cc1OC	enzyme activity, inhibitor, radiometric	1 µM	inhibition	74%
CC(C)(C)c1nc2c(s1)c1nc(N)ncc1c1ccc(NS(=O)(=O)c3c(F)cccc3F)c(F)c12	enzyme activity, inhibitor, radiometric	1 µM	remaining activity	70%
CNCc1ccccc1-c1csc([C@@H](C)Nc2nc(C)nc3cc(OC)c(OC)cc23)c1	cell-free assay, competition with immobilised ligand	1 µM	remaining binding	100%
O=C1NC(=O)c2cc(Nc3ccc(F)cc3)c(Nc3ccc(F)cc3)cc21	cell-free assay	0.5 µM	remaining signal	95%
O=C(O)[C@H]1[C@H](Cn2nnc3ccccc3c2=O)CC[C@@H]1C(=O)c1ccc(OCCC2CCOCC2)cc1	cell-free assay, competition with immobilised ligand	1 µM	remaining binding	100%
COc1cc(/C=C/C(=O)CC(=O)/C=C/c2ccc(O)c(OC)c2)ccc1O	enzyme activity, inhibitor	1 µM	activity vs control	16%
C[C@H](NC(=O)c1cnc2n1[C@](C)(Cc1ccc(C#N)cc1)C(=O)N2c1cc(Cl)c(F)c(Cl)c1)C(=O)NC1(c2ccccn2)CC1	cell-free assay, competition with immobilised ligand	1 µM	remaining binding	68%
Cc1ccc(C(=O)NCc2ccsc2)cc1C#Cc1cn(C(C)C)c2ncnc(N)c12	enzyme activity, inhibitor	1 µM	activity vs control	14%
